Compound activity deposited in PubChem by The Scripps Research Institute Molecular Screening Center.
TAAR1 antagonist: human TAAR1 antagonists, primary screen, Fluo-8 calcium fluorescence, CHO RD-HGA16 cells; antagonist; inhibition, % at 3 µM; hit rate 1.5% among 360,000; Trace amine-associated receptor 1 (Homo sapiens), Q96RJ0;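 active = inhibition above a per-plate cutoff, the mean inhibition of test compounds on that plate plus 3 SD, cut at about 49% in these data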;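 note: 0% = DMSO plus EC80 beta-PEA response and 100% = DMSO alone without agonist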
Target sequence (Q96RJ0 whole entry, looked up): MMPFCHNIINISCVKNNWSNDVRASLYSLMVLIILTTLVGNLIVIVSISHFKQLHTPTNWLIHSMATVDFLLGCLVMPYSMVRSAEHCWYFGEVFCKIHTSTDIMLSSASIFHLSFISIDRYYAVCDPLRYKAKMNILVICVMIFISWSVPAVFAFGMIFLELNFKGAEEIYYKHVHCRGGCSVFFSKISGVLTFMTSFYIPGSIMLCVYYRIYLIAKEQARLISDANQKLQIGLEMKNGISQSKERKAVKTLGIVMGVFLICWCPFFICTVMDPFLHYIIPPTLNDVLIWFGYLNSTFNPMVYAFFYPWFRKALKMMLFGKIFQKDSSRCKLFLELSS
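System: RD-HGA16 CHO cells with stable hTAAR1 and Gα16 | Probe or stimulus: EC80 β-phenethylamine stimulus | Dosing: 3 µM, single point | Times: Dye loading 75 min at 37 °C, then 30 min room temperature | Measured by: Fluo-8 calcium-sensitive fluorescence | Read-out basis: % inhibition of agonist calcium response | Replicates: n of 1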
GPR7 antag: GPR7 receptor antagonists, primary screen, cell-based, fluorescence, single concentration | Neuropeptides B/W receptor type 1 (Homo sapiens), P48145 | GPR7-expressing cells, fluorescence antagonist assay | inhibition, % at 4.4 µM | hit rate 1.1% among 290,000 | AID 1861, 2009; in the data active = inhibition above about 16%, passing the limit was not always enough;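 note: cells stimulated with the agonist NPW; 0% = agonist with vehicle and 100% = vehicle without agonist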
Target sequence (P48145 whole entry, looked up): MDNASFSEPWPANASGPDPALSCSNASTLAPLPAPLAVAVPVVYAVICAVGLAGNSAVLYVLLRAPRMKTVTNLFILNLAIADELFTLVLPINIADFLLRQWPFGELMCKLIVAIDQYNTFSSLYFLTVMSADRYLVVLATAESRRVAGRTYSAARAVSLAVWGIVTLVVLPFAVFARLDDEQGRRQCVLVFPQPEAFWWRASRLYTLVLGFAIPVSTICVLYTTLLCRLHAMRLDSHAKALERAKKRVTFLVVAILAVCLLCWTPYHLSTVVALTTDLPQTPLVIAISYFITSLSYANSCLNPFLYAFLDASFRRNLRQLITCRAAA
CHO parental Ca: ATP-evoked calcium signal inhibitors, parental CHO, primary screen, counter-screen for OX1R antagonist project, cell-based, fluorescence, Fluo-8 calcium dye | parental CHO-K1, ATP-induced calcium, Fluo-8 fluorescence | inhibition, % at 5.6 µM | hit rate 0.63% among 330,000;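 active = inhibition above that plate's mean sample inhibition plus 3 SD, cut at about 26% in these data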;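 note: 0% = ATP-challenged DMSO wells and 100% = DMSO wells without ATP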
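Material: Parental CHO cells | Reagent: ATP | Compound dosing: Single nominal dose of 5.6 µM per compound | Detection: Intracellular calcium via Fluo-8 no-wash fluorescent dye | Read-out: % inhibition of ATP-induced calcium mobilization | Benchmarks: Low control ATP plus DMSO, high control DMSO only | Replicates: Singlicate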
TAAR1 agonist: human TAAR1 agonists, primary screen, Fluo-8 calcium fluorescence, CHO RD-HGA16 cells. activation, % at 3 µM. hit rate 0.99% among 360,000. vehicle wells 0%, saturating PEA agonist 100%;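 active = activation above the mean activation of all test compounds in the run plus 3 SD, cut at about 38% in these data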
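Test system: RD-HGA16 (CHO) cells co-expressing Gα16 and hTAAR1 | Doses: Single dose, 3 µM | Schedule: 17-24 h seeding, 75 min 37 °C dye, 30 min RT | Evaluation: % activation from peak over basal fluorescence ratio, DMSO-to-PEA scaled | Technique: Kinetic Fluo-8 calcium fluorescence | Benchmarks: Low control DMSO, high control PEA (EC100)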
OX1R antag-1: antagonists of human orexin 1 receptor (OX1R) | OX1R-expressing cells, FRET antagonist read-out | AID 485270, 2010 | inhibition, % at 6.6 µM | Orexin/Hypocretin receptor type 1 (Homo sapiens), O43613 | hit rate 1.8% among 330,000; in the data active = inhibition mostly above about 38%, no sharp cut-off; inactive = mostly below about 40%;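 note: 0% = agonist challenge alone and 100% = reference antagonist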
OX1R antag-2: OX1R (HCRTR1) antagonists, primary screen, fluorescence, CHO/OX1R cells, Fluo-8 calcium, orexin A; Orexin/Hypocretin receptor type 1 (Homo sapiens), O43613; Fluo-8 calcium fluorescence; hit rate 0.43% among 330,000; inhibition, % at 5 µM;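 active = inhibition above its plate's threshold, mean inhibition of all tested compounds on the plate plus 3 SD, cut at about 37% in these data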;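 note: 0% = orexin A challenge wells and 100% = SB-334867-A antagonist wells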
TAAR1 ag conf: human TAAR1 agonists, retest of hits, confirmation, Fluo-8 calcium fluorescence, CHO RD-HGA16 cells. shares compounds with TAAR1 agonist. scaled: DMSO 0%, maximal phenethylamine 100%. activation, % at 3 µM. hit rate 82% among 2,400;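 active = activation above a cutoff set at the run's mean compound activation plus 3 SD, cut at about 39% in these data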
Ga16 nonsel ag: nonselective calcium mobilization agonists, CHO-Ga16 cells, counter-screen for hTAAR1 agonist project, cell-based, fluorescence, CHO-Ga16 parental line; shares compounds with TAAR1 agonist; activation, % at 3 µM; hit rate 50% among 2,400; AID 651787, 2012; Fluo-8 calcium fluorescence; normalized to maximal ATP response, DMSO zero;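 active = activation above the run cutoff, the mean activation over all tested wells plus 3 SD, cut at about 12% in these data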;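 note: 0% = DMSO wells and 100% = maximal ATP response on the peak over basal ratio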
TAAR1 desens: TAAR1 desensitization by agonist hits, confirmation, counter-screen for TAAR1 agonist project, cell-based, fluorescence, tachyphylaxis | shares compounds with TAAR1 agonist | CHO RD-HGA16 hTAAR1, Fluo-8 calcium, beta-PEA response inhibition | inhibition, % at 3 µM | hit rate 46% among 2,400 | AID 651951, 2012;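 active = inhibition above the run cutoff, the mean inhibition of all test compounds plus 3 SD, cut at about 49% in these data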;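 note: beta-PEA stimulus applied at its EC80; loss of beta-PEA calcium signal after compound pretreatment read as receptor desensitization; 0% = DMSO with beta-PEA at EC80 and 100% = DMSO alone without agonist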
Ga16 nonsel ant: inhibition of ATP-evoked calcium response in CHO-Ga16 cells, counter-screen for TAAR1 agonist project, cell-based, fluorescence; CHO-Ga16 ATP-induced calcium, Fluo-8 fluorescence; shares compounds with TAAR1 agonist; inhibition, % at 3 µM; AID 651952, 2012; hit rate 39% among 2,400;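 active = inhibition above the plate's mean compound inhibition plus 3 SD, computed per plate, cut at about 22% in these data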;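 note: 0% = EC80 ATP with DMSO and 100% = DMSO wells without ATP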
* = called active by the depositor; . = no result shown. A selection: hits, their analogues and other compounds. The true share with any hit is near 4.5%.

SMILES	TAAR1 antagonist	GPR7 antag	CHO parental Ca	TAAR1 agonist	OX1R antag-1	OX1R antag-2	TAAR1 ag conf	Ga16 nonsel ag	TAAR1 desens	Ga16 nonsel ant
N#Cc1cc(-c2ccccc2)oc1NC(=O)c1ccco1	15	0	-9	0	20	-26	.	.	.	.
COc1cccc(-c2nc3n(n2)CCc2ccccc2-3)c1	15	.	.	0	.	.	.	.	.	.
CNc1ccccc1C(=O)OCC(=O)c1ccccc1	.	-6	-15	.	27	-33	.	.	.	.
Clc1ccc(CN(Cc2ccccc2)C(c2cccs2)c2nnnn2C2CCCC2)cc1 (stereo not drawn)	-13	-2	-30	2	19	-24	.	.	.	.
C#CCOC(=O)CCC(=O)NCCc1ccccc1	77*	0	-7	63*	6	-17	84*	4	97*	11
Oc1ccc(Cl)cc1C=NCCc1ccccc1	.	-8	-6	.	9	-12	.	-1	.	10
CCCCCCOc1ccc(/C(C)=N/NC2=NCCN2)cc1	21	1	5	63*	11	-1	48*	23*	37	24*
CC(=O)c1cccc(NC(=O)COC(=O)CC2CC3CCC2C3)c1 (stereo not drawn)	-16	.	-4	7	7	-6	.	.	.	.
COC(=O)c1cccc(-n2sc3ccccc3c2=O)c1	33	.	-12	63*	2	-3	50*	22*	28	15
Cc1ccccc1NC(=O)c1cccc(C(=O)Nc2ccccc2C)c1	-48	.	-9	0	11	-34	.	.	.	.
Cc1ccc(Cn2c(CN(C)Cc3ccccc3)nc3c2c(=O)n(C)c(=O)n3C)cc1	0	22	-17	70*	-2	-12	40*	26*	19	20
CCCCOc1cc(NCc2ccccc2)c2ncn(C(C)C)c2c1	50*	.	-50	66*	24	-91	29	24*	25	24*
CC1(C(=O)Nc2cccc(NS(C)(=O)=O)c2)CCN1CCc1ccccc1 (stereo not drawn)	-32	.	.	25	.	.	.	.	.	.
CCNC(=O)N1CCN(c2ccc(N3CCN(C(=O)NCC)[C@@H](C)C3)c(C)c2)[C@@H](C)C1	-9	.	.	0	.	.	.	.	.	.
O=c1[nH]nc(Br)c(=O)n1C(c1ccccc1)c1ccccc1	16	.	.	71*	.	.	47*	26*	18	10
CC(C)c1c(C(=O)N/N=C/c2ccc(C(F)(F)F)cc2)nnn1-c1nonc1N	79*	21	-38	150*	13	-27	120*	89*	80*	39*
O=C(Cn1cnc([N+](=O)[O-])n1)NCCO	-37	-13	-6	9	28	1	.	.	.	.
CN(C)CC#Cc1cccc(-c2nc(C(=O)O)cc3c2[C@@H](CCO)N(S(=O)C(C)(C)C)C3)c1 (stereo partly drawn)	-2	.	.	3	.	.	.	.	.	.
c1ccc(CCN2CN=C(Nc3nc4ccccc4s3)NC2)cc1	51*	-16	-56	79*	10	-33	40*	0	11	3
CCOC(=O)Cc1nnc(NC(=O)CSc2ccc(C)cc2)s1	8	-3	-10	69*	5	-19	58*	27*	7	-2
OC(c1ccccc1)(c1ccccc1)C1CCN(CCCOc2cccc(F)c2)CC1	40	.	.	45*	.	.	16	10	14	16
O=S(=O)(c1ccc(N2CCN(c3ccc(F)cc3)CC2)cc1)N1CCCC1	3	8	-15	7	4	-8	.	.	.	.
COc1ccc(/C=C/C(=O)N2CCCc3ccccc32)cc1	12	-2	-16	9	36	-6	.	.	.	.
O=C(Nc1ccccc1)Nc1nc(-c2ccc(Cl)cc2)cs1	13	-5	12	3	29	8	.	.	.	.
Cc1ccc(C)c(NC(=O)N2CCc3ccccc3C2)c1	-5	-5	-7	86*	13	-14	73*	5	33	7
SMILES	TAAR1 antagonist	GPR7 antag	CHO parental Ca	TAAR1 agonist	OX1R antag-1	OX1R antag-2	TAAR1 ag conf	Ga16 nonsel ag	TAAR1 desens	Ga16 nonsel ant
Cc1nn(C)c(C)c1S(=O)(=O)N(CC(=O)NC1CCCCCC1)c1ccc(C(C)C)cc1	1	-10	-1	0	12	-2	.	.	.	.
CCOC(=O)C(C)Oc1cccc2c(=O)n(CC(=O)NCCc3ccccc3)ccc12 (stereo not drawn)	-13	11	1	0	26	-16	.	.	.	.
Cc1ccc(CCNC(=O)c2coc3nc4ccccc4nc23)cc1	8	-9	-14	70*	30	-19	27	3	16	23*
O=[N+]([O-])c1ccc(COc2ccccc2CO)cc1	-10	.	.	-1	.	.	.	.	.	.
CCOc1ccc(CCNC(=O)CCCn2nc(C)c3c(C)n(-c4ccccc4)nc3c2=O)cc1	-20	-14	-38	-2	13	-33	.	.	.	.
O=C(COc1ccccc1)NC(=S)Nc1ccc2c3c(cccc13)CC2	5	1	-9	9	9	-13	.	.	.	.
CC1(C)Cc2cccc(OCC(=O)OCC(=O)Nc3ccc(S(N)(=O)=O)cc3)c2O1	-12	.	.	0	.	.	.	.	.	.
O=C(CSc1nc2ccccc2c(=O)n1Cc1ccccc1)NCc1ccco1	79*	-5	-3	75*	3	-5	78*	47*	65*	38*
COCCNC(=O)c1c(N)[nH]c(C(=O)c2ccc(Br)cc2)c1-c1ccc(Br)cc1	1	.	.	0	.	.	.	.	.	.
CC(C)Oc1ccc(F)cc1-c1cc(C(=O)Nc2ccc(C(C)(C)C)cc2)[nH]n1	-22	.	.	0	.	.	.	.	.	.
C[C@@H]1CN([C@H](C)CO)C(=O)CCCn2cc(nn2)CO[C@H]1CN(C)C(=O)Nc1ccc(F)cc1	-1	.	.	1	.	.	.	.	.	.
